These results are taken from publication PMC3128788 (Nuclear medicine and biology, 2011).

The structures appear in SMILES notation. Where “and” joins values, the source holds several entries; their conditions need not be identical. Identical values can stand only once. Marks after values point to notes of the source that are not given here.

Data set [1] deals with human D3 dopamine receptors expressed in HEK 293 cells (Homo sapiens, UniProt P35462). Kind of data set: Dopamine receptor filtration binding assay, [125I]-IABN competition, D3. To be noted: for D3 (Ki): mean Ki ± S.E.M., [125I]-IABN, HEK 293 membranes, unit printed in b5 only.
human D3 dopamine receptors expressed in HEK 293 cells, sequence (P35462 whole entry): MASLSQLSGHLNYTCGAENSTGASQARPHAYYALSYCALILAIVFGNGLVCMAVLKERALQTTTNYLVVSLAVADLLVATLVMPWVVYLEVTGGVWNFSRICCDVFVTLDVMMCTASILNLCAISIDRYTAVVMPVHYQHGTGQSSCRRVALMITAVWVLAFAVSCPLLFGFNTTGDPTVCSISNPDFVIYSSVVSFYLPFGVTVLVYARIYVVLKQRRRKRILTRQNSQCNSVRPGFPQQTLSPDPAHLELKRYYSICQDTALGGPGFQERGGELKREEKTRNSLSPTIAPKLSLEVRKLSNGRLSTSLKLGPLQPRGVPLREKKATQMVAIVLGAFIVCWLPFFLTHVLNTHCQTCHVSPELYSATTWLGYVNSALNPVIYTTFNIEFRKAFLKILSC
The target of data set [2] is D3 dopamine receptors (transfected HEK cells) (Homo sapiens, UniProt P35462). Put plainly: Whole cell forskolin-dependent adenylyl cyclase inhibition assay, D3. The data set is classed as cell-based. To be noted: for Functional classification at D3 dopamine receptors: compared to quinpirole; for %IA D3: intrinsic activity, compared to the full agonist quinpirole.
D3 dopamine receptors (transfected HEK cells), sequence (P35462 whole entry): as above
In data set [3] the target is D2 dopamine receptors (transfected HEK cells) (Homo sapiens, UniProt P14416). Kind of data set: Whole cell forskolin-dependent adenylyl cyclase inhibition assay, D2. To be noted: intrinsic activity. Type of data set: cell-based. In a few lines: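 Transfected HEK cells were prelabelled with 2,8-3H-adenine in serum-free medium for 75 min at 37 °C. They were then incubated with test compound in serum-free medium containing 0.1 mM 3-isobutyl-1-methylxanthine for 20 min at 37 °C. The reaction was stopped with a solution of 10% trichloroacetic acid and 1 mM cyclic AMP, and accumulated 3H-cyclic AMP was measured.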
D2 dopamine receptors (transfected HEK cells), sequence (P14416 whole entry): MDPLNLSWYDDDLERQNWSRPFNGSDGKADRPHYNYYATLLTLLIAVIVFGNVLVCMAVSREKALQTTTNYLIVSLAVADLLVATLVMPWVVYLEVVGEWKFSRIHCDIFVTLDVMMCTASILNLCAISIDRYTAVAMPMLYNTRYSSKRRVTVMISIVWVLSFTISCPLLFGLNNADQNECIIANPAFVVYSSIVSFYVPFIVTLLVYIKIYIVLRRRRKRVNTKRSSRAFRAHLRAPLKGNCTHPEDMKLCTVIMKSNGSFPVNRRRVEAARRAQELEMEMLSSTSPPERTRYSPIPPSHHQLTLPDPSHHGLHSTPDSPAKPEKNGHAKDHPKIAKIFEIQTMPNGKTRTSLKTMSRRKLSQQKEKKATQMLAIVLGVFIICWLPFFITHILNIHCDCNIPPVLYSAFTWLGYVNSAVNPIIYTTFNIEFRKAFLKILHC

In data set [4] the test system is P-gp expressed in Madin-Darby canine kidney (MDCK)-MDR1 cells. The following applies: efflux blocked with verapamil; cited from earlier work.
Data set [5] is classed as in vivo, male Sprague Dawley rats.
Where [6] appears, read: CycA […] mg/kg i.v. 30 min before tracer, 5 min post-injection.
Where [7] appears, read: CycA […] mg/kg i.v. 30 min before tracer, 30 min post-injection.
Setting [8] is: control rats, i.v., 5 min post-injection.
Setting [9] is: control rats, i.v., 30 min post-injection.
Setting [10] is: ratio of tracer uptake in CycA versus control group 30 min post injection.

For the molecule `CN(C)c1ccc(C(=O)NCCCCN2CCN(c3ccccc3OCCF)CC2)cc1` [Compound 8, 4-(dimethylamino)-N-(4-(4-(2-(2-fluoroethoxy)phenyl)piperazin-1-yl)butyl)benzamide], the “D3 (Ki)” value in data set [1] is “subnanomolar”. Moreover, the “D2:D3 selectivity ratio” value in data set [1] (selectivity for D3 versus D2 receptors) is given as 23. In data set [2], the “Functional classification at D3 dopamine receptors” value (“Functional classification” below) is listed as “partial agonist”; the “%IA D3” value is 64.5 ± 8.3% and 64.5 ± 8%. Further, in data set [3], the “%IA D2” value amounted to 66.3 ± 1%.
As for `O=C(NC/C=C/CN1CCN(c2cccc(Cl)c2Cl)CC1)c1ccc(-c2ccccn2)cc1` [PG 01037], in data set [4], the “Substrate for P-gp” value was “substrate for P-gp”.
For the molecule `O=C(NCCCCN1CCN(c2ccccc2OCCF)CC1)c1ccc(-c2ccsc2)cc1` [Compound 9, N-(4-(4-(2-(2-fluoroethoxy)phenyl)piperazin-1-yl)butyl)-4-(thiophen-3-yl)benzamide], in data set [2], the “Functional classification” value is on record as “weak partial agonist” and the “%IA D3” value came out at 34.4 ± 1.7%. Further, the “%IA D2” value in data set [3] amounted to 29.3 ± 7.3%.
Take `COc1ccccc1N1CCN(CCCCNC(=O)c2ccc(N(C)C)cc2)CC1` [Compound 6, 4-(dimethylamino)-N-(4-(4-(2-methoxyphenyl)piperazin-1-yl)butyl)benzamide]: the “D3 (Ki)” value in data set [1] is “subnanomolar”. For the same molecule, in data set [2], the “Functional classification” value is recorded as “weak partial agonist/antagonist”. Moreover, the “%IA D2” value in data set [3] came to 34 ± 3%.
In the case of `O=C(NCCCCN1CCN(c2ccccc2OCC[18F])CC1)c1ccc(-c2ccsc2)cc1` [[^18F]9, N-(4-(4-(2-(2-[^18F]fluoroethoxy)phenyl)piperazin-1-yl)butyl)-4-(thiophen-3-yl)benzamide], in data set [5] (setting [6]), the “Blood %ID/gram, 5 min CycA” value was 0.098 ± 0.009 %ID/gram; the “Bone %ID/gram, 5 min CycA” value was 0.162 ± 0.030 g %ID/gram; the “Fat %ID/gram, 5 min CycA” value amounted to 0.046 ± 0.028 %ID/gram; the “Kidney %ID/gram, 5 min CycA” value came out at 1.913 ± 0.037 %ID/gram. Moreover, in data set [5] (setting [6]), the “Liver %ID/gram, 5 min CycA” value was 1.478 ± 0.336 %ID/gram; the “Lung %ID/gram, 5 min CycA” value is recorded as 3.356 ± 0.261 %ID/gram; the “Muscle %ID/gram, 5 min CycA” value stood at 0.097 ± 0.0417 %ID/gram; the “Total brain %ID/gram, 5 min CycA” value was found to be 0.725 ± 0.022 %ID/gram. Further, in data set [5] (setting [7]), the “Blood %ID/gram, 30 min CycA” value is listed as 0.109 ± 0.019 %ID/gram; the “Bone %ID/gram, 30 min CycA” value is 0.143 ± 0.016 %ID/gram; the “Fat %ID/gram, 30 min CycA” value stood at 0.093 ± 0.017 %ID/gram; the “Kidney %ID/gram, 30 min CycA” value is given as 1.397 ± 0.260 %ID/gram. Also, in data set [5] (setting [7]), the “Liver %ID/gram, 30 min CycA” value was 1.039 ± 0.124 %ID/gram; the “Lung %ID/gram, 30 min CycA” value stood at 1.063 ± 0.182 %ID/gram; the “Muscle %ID/gram, 30 min CycA” value is reported as 0.108 ± 0.014 %ID/gram; the “Total brain %ID/gram, 30 min CycA” value turned out to be 0.504 ± 0.023 %ID/gram. Further, in data set [5] (setting [8]), the “Blood %ID/gram, 5 min No Rx” value is given as 0.082 ± 0.027 %ID/gram; the “Bone %ID/gram, 5 min No Rx” value amounted to 0.253 ± 0.001 %ID/gram; the “Fat %ID/gram, 5 min No Rx” value is given as 0.028 ± 0.003 %ID/gram; the “Kidney %ID/gram, 5 min No Rx” value turned out to be 2.485 ± 0.608 %ID/gram. Besides, in data set [5] (setting [8]), the “Liver %ID/gram, 5 min No Rx” value is 1.430 ± 0.221 %ID/gram; the “Lung %ID/gram, 5 min No Rx” value is reported as 4.026 ± 1.177 %ID/gram; the “Muscle %ID/gram, 5 min No Rx” value came out at 0.083 ± 0.009 %ID/gram; the “Total brain %ID/gram, 5 min No Rx” value came out at 0.118 ± 0.001 %ID/gram. Also, in data set [5] (setting [9]), the “Blood %ID/gram, 30 min No Rx” value was found to be 0.104 ± 0.010 %ID/gram; the “Bone %ID/gram, 30 min No Rx” value was 0.220 ± 0.0494 %ID/gram; the “Fat %ID/gram, 30 min No Rx” value is recorded as 0.091 ± 0.0029 %ID/gram; the “Kidney %ID/gram, 30 min No Rx” value amounted to 1.363 ± 0.0359 %ID/gram. For the same molecule, in data set [5] (setting [9]), the “Liver %ID/gram, 30 min No Rx” value amounted to 1.162 ± 0.1400 %ID/gram; the “Lung %ID/gram, 30 min No Rx” value is recorded as 1.313 ± 0.3574 %ID/gram; the “Muscle %ID/gram, 30 min No Rx” value is 0.083 ± 0.0139 %ID/gram; the “Total brain %ID/gram, 30 min No Rx” value is 0.095 ± 0.0208 %ID/gram. Also, the “Bone activity levels from 5 min to 30 min (metabolic defluorination)” value in data set [5] (normal rats) is “No accumulation”. In data set [5] (setting [10]), the “Blood CycA:No Rx” value was determined as 1.05, the “Bone CycA:No Rx” value is reported as 0.65, the “Fat CycA:No Rx” value is 1.02 and the “Kidney CycA:No Rx” value turned out to be 1.03. In data set [5] (setting [10]), the “Liver CycA:No Rx” value is given as 0.89, the “Lung CycA:No Rx” value amounted to 0.81, the “Muscle CycA:No Rx” value is reported as 1.24 and the “Total brain CycA:No Rx” value was 5.33 ^h.
Take `COc1ccccc1N1CCN(CCCCNC(=O)c2ccc(CCF)cc2)CC1` [Compound 7, 4-(2-fluoroethyl)-N-(4-(4-(2-methoxyphenyl)piperazin-1-yl)butyl)benzamide]: in data set [1], the “D3 (Ki)” value was “subnanomolar”. Also, the “%IA D2” value in data set [3] stood at 35 ± 1%.
